Test results taken from article PMC7616001 (Journal of medicinal chemistry, 2022).
Entries after “also recorded” stand apart in the source; their conditions may differ.

Experiments:
HeLa = experiment: MTT assay, 72 h continuous exposure, HeLa cells; format: cell-based, human
Outline: (§1)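 Ovarian lines grown in RPMI with 10% FBS and 1% penicillin/streptomycin; A2780Cis kept on 2 μM cisplatin 3 days each week. HeLa grown in DMEM with the same supplements. 3 × 10^3 cells/well, overnight, then serial dilutions of DMSO stocks (final DMSO ≤0.1%); cisplatin stock in PBS. 72 h continuous exposure, MTT 0.5 mg/mL 3 h, formazan in DMSO, A570 normalised to untreated. IC50 from curves; ≥3 independent experiments.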

A2780 [1] = experiment: MTT assay, 72 h continuous exposure, A2780 cells; format: cell-based, human
Outline: as §1

A2780 [2] = experiment: 72 h crystal violet; format: cell-based, human; conditions: read-out: IC50 (CV assay) A2780; 72 h CV assay
Outline: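 Seeding and dosing as for MTT: 3 × 10^3 cells/well, overnight, final DMSO ≤0.1%, 72 h exposure. Wells washed with PBS and fixed in 4% paraformaldehyde for 15 min. Crystal violet stained, dried, dissolved in 96% ethanol and A570 read. IC50 derived from dose–response curves.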

HeLa cells [3] = experiment: Trypan blue dye exclusion cell proliferation assay; format: cell-based, human
Outline: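 HeLa seeded in 24‑well plates. Next day, some wells trypsinised, stained with trypan blue and live cells counted by hemocytometer as the 0 h value. Remaining wells left untreated or dosed at various concentrations. Viable cells counted at 24, 48, 72, 96 and 120 h and plotted against time.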

HeLa cells [4] = experiment: Whole cell uptake by ICP-MS; format: cell-based, human; conditions: 10 μM
Outline: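 2 × 10^6 cells per 60 mm plate, grown overnight. Incubated 4 h in fresh medium containing 10 μM test compound. Washed three times with PBS, detached with trypsin and counted for per‑cell metal uptake.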

[5] = Stability in RPMI-1640 cell culture medium by UPLC; format: physicochemical
Outline: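 Test compound incubated in RPMI‑1640 and monitored by UPLC. Run twice, each with three replicates.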

zebrafish embryos = experiment: Zebrafish embryo toxicity and viability analysis; format: in vivo, zebrafish (Danio rerio)
Outline: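 Wild‑type embryos, ten per 5 mL E3. Test compound at final 20, 30 or 40 μM, diluted from a 5 mM DMSO stock; DMSO vehicle at 10 μL/mL. Exposure from 26 hpf to 72 hpf at 28 °C, then scored for viability and morphology.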

[6] = tested on: genomic DNA of HeLa cells; experiment: Metalation of genomic DNA, ICP-MS; format: cell-based, human; conditions: 20 μM, 24 h exposure
Cyclic voltammetry = format: physicochemical; conditions: acetonitrile, 0.1 M NEt4BF4
ROS level in HeLa cells = experiment: H2DCF-DA intracellular ROS assay; format: cell-based, human; conditions: 10 μM, 1-8 h
Outline: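 HeLa plated at 10 × 10^3 per well, grown overnight, then exposed to 10 μM test compound for 1, 2, 4 or 8 h. Washed with PBS and loaded with 10 μM H2DCF‑DA for 30 min. Washed again, phenol red‑free DMEM added, fluorescence read immediately. Three biological replicates.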

ΔΨm of HeLa cells = experiment: JC-1 mitochondrial membrane potential assay, flow cytometry; format: cell-based, human; conditions: 24 h, even at 1/4 × IC50/24h (10 μM)
HeLa cells [7] = experiment: Annexin-V/PI dual staining flow cytometry; format: cell-based, human; conditions: 24 h
[8] = tested on: IRE1α, ATF6, p-elF2α, unfolded proteins in HeLa cells; experiment: Western blot of polyubiquitinated proteins and ER-stress marker proteins; format: cell-based, human; conditions: 24 h
Outline: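 HeLa cells, about 2 × 10^6 at 80–90% confluency, were treated for 24 h with test compound at 10, 20 or 40 μM, with celastrol as positive control. RIPA lysates with protease inhibitors were heated in Laemmli buffer (90 °C, 10 min), resolved on 10/12% SDS-PAGE and transferred to PVDF. Membranes were blocked in 2% milk and probed overnight at 4 °C with primary antibodies (1:1000), then with HRP secondary antibodies.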

[9] = tested on: PARP, p53, cleaved caspase 3 in HeLa cells; experiment: Western blot of apoptosis-related marker proteins; format: cell-based, human; conditions: 24 h
Outline: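 ~2 million HeLa per 60 mm dish, grown to 80–90% confluency, treated 24 h at 10, 20 or 40 μM. Lysed in RIPA buffer with protease inhibitors. Membranes blocked with 2% skim milk in 0.1% Tween 20 for 30 min. Primary antibody 1:1000 overnight at 4 °C; HRP secondary antibody.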

[10] = tested on: LC3-II/LC3-I in HeLa cells; experiment: Western blot of autophagy marker proteins; format: cell-based, human; conditions: 24 h
Outline: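 ~2 million HeLa per 60 mm dish, grown to 80–90% confluency, then treated 24 h. Lysed in RIPA buffer with protease inhibitors. Membranes blocked with 2% skim milk in 0.1% Tween 20 for 30 min. Primary antibody 1:1000 overnight at 4 °C; HRP secondary antibody; LC3 forms detected.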

[11] = tested on: mitochondrial Ca^2+ level in HeLa cells; experiment: Mitochondrial Ca2+ level, Rhod-2 AM imaging; format: cell-based, human; conditions: 20 μM
[12] = tested on: acidic vesicular organelles in HeLa cells; experiment: Acridine orange assay; format: cell-based, human; conditions: HeLa, 10, 20, 40 μM, 24 h
Outline: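 HeLa cells in 35 mm dishes exposed to test compound at 10, 20 or 40 μM for 24 h, or rapamycin (1 μM, 24 h) as reference. Medium replaced with FBS-free medium containing 1 μM acridine orange for 25 min in the dark (37 °C, 5% CO2). Cells washed with PBS and overlaid with phenol red-free DMEM (4% FBS) for imaging.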

ER of HeLa cells = experiment: ER imaging of ER-RFP-labeled HeLa cells; format: cell-based, human
Outline: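 HeLa cells transduced with a CellLight ER-RFP BacMam 2.0 construct, replated on glass-bottom dishes overnight, then treated with test compound (20 or 40 μM) for 8 h or 24 h. A platinum–ferrocene complex (40 μM) served as positive control. After PBS washes, confocal images were taken in phenol red-free medium (ex 543 nm, em 584–655 nm) at constant exposure.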

## Cc1ccc(C(C)C)cc1.O=C(C=C([O-])C(F)(F)F)[c-]1cccc1.[Cl-].[Fe+2].[Ru+2].c1cc[cH-]c1 [Compound 1, [(η^6-p-cymene)Ru(1,1,1-trifluoro-4-oxo-4-ferrocenyl-but-2-en-2-olate)Cl]]
HeLa; HeLa cells, 72 h MTT
  fold higher potency compared to oxaliplatin: 1.6 fold
HeLa; read-out: IC50 HeLa, 72 h continuous exposure, MTT assay
  IC50: 1.3 ± 0.3 µM
A2780 [1]; A2780 cells
  fold more potent compared to Ru1, Ru3 and Ru4: 3−18 fold
A2780 [1]; read-out: IC50 A2780, 72 h continuous exposure, MTT assay
  IC50: 2.5 ± 0.3 µM
A2780 [2]
  IC50: 7.2 ± 0.3 µM
HeLa cells [3]; 5 and 10 μM
  effect on number of viable cells: time-dependent antiproliferative effect
HeLa cells [3]; 20 and 40 μM
  effect on number of viable cells: exerted antitumor activity by killing cells
HeLa cells [4]; 4 h
  fold higher accumulation than 3: 3.5 fold
  times lower cellular accumulation compared to 4: 1.6 times
  whole cell uptake: 57 ± 9.7 pmol/10^6 cells
HeLa cells [4]; 4 h exposure
  whole cell uptake: 57.0 ± 9.7 picomole Ru/10^6 cells
[5]; after 24 h
  intact compound remaining in RPMI-1640 with 10% FBS: ~45%
[5]; after 72 h
  intact compound remaining in RPMI-1640 with 10% FBS: ~7%
[5]; up to 8 h, 37 °C, UPLC
  decomposition in RPMI-1640 with 10% FBS: < 20%
Zebrafish embryos; 72 hpf, up to 40 μM
  morphology / visible toxic effects on embryos: morphologically indistinguishable from untreated control embryos; also recorded: did not show any visible toxic effects
Zebrafish embryos; treated at 26 hpf, even at 40 μM dose
  animal viability at 72 hpf: 100%
[6]
  metalation of genomic DNA: comparable with that of the classical DNA-targeted Pt drug cisplatin
Cyclic voltammetry
  oxidation potential (vs Fc^+/0): 321 mV
ROS level in HeLa cells
  intracellular ROS level (H2DCF-DA): significant increase in ROS
ΔΨm of HeLa cells
  effect on ΔΨm (JC-1 red/green): dramatic decrease in ΔΨm
HeLa cells [7]; 10 μM
  AV^−/PI^+ cells (necrosis): 9%
HeLa cells [7]; 20 μM
  AV^−/PI^+ cells (necrosis): 15.4%
[8]; 10-40 μM
  unfolded (polyubiquitinated) proteins: dose-dependent upregulation of unfolded proteins
[8]
  IRE1α and ATF6 levels: significant upregulation of both IRE1α and ATF6
  p-elF2α level (PERK arm): did not increase the level of the downstream protein p-elF2α
[9]; cisplatin 10 μM, 1 at 1/4 × IC50 to IC50
  apoptosis markers (PARP cleavage, p53, cleaved caspase 3): none of these apoptosis markers were upregulated
[9]; western blot
  PARP level: significant upregulation of PARP
[10]
  ratio of LC3-II/LC3-I: no increase in the ratio of LC3-II/LC3-I
[11]
  increase in mitochondrial Ca^2+ level compared to untreated control: ~ 5 fold
[12]
  acidic vesicular organelles: did not cause formation and promotion of acidic vesicular organelles
ER of HeLa cells
  ER dilation and vacuole formation: ER dilation and/or vacuole formation were not observed
